From ChEMBL document CHEMBL2034931, “Discovery of Novel Small Molecule Mer Kinase Inhibitors for the Treatment of Pediatric Acute Lymphoblastic Leukemia” (ACS Med Chem Lett, 2012)
pIC50: −log10 of the molar value.

How the values were obtained:
[1] = target: T1, Tyrosine-protein kinase receptor TYRO3 (Homo sapiens, UniProt Q06418); assay: Inhibition of Tyro3 using EFPIYDFLPAKKK-CONH2 as substrate after 180 mins by microfluid capillary electrophoresis assay
T1 sequence (Q06418 whole entry): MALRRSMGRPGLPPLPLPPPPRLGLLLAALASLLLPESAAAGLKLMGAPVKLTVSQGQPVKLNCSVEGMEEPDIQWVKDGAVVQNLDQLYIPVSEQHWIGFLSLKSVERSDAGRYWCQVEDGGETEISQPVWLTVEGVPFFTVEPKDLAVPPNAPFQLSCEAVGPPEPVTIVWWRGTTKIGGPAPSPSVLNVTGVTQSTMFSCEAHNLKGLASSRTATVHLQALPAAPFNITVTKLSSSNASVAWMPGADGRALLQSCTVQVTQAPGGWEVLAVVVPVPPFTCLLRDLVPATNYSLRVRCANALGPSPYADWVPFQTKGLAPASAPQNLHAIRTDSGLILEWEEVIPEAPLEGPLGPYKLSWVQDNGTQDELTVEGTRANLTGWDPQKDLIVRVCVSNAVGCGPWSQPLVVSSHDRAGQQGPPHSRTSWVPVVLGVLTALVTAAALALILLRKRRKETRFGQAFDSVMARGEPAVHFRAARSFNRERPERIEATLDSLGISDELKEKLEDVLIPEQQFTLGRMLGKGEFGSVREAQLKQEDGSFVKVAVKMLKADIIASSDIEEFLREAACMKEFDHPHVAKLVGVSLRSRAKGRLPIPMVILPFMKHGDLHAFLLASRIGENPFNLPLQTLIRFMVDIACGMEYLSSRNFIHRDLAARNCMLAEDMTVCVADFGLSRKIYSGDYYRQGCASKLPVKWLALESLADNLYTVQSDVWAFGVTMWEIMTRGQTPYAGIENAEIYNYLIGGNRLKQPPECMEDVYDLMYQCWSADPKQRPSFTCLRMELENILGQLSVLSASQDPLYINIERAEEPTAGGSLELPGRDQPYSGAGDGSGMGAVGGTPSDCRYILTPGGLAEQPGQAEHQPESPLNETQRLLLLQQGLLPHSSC

[2] = target: T2, Tyrosine-protein kinase receptor UFO (Homo sapiens, UniProt P30530); assay: Inhibition of Axl using KKKKEEIYFFF-CONH2 as substrate after 180 mins by microfluid capillary electrophoresis assay
T2 sequence (P30530 whole entry): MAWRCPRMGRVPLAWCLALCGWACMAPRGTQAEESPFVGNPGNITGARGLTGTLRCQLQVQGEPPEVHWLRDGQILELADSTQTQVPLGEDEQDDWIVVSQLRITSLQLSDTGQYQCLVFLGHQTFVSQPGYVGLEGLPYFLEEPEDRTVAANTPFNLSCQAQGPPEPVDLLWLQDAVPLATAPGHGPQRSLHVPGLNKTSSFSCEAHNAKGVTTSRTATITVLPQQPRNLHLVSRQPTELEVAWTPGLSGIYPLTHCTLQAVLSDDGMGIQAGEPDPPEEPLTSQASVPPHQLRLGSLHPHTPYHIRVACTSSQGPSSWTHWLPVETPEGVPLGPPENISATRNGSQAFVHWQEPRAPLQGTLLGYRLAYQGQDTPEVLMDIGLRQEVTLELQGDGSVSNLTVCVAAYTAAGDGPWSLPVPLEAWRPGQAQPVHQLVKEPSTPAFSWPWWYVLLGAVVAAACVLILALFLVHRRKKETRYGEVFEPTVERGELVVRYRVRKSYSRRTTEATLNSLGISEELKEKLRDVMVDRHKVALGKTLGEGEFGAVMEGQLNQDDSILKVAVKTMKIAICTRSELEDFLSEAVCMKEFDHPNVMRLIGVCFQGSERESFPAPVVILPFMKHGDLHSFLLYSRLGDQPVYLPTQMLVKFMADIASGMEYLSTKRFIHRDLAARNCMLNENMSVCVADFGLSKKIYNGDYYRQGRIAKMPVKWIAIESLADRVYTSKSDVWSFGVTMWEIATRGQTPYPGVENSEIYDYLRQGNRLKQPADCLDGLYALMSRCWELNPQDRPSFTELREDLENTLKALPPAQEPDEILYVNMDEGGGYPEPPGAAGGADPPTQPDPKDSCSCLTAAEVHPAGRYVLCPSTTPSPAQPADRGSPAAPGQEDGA

[3] = target: Receptor-type tyrosine-protein kinase FLT3 (Homo sapiens) (UniProt P36888); assay: Inhibition of FLT3 at 10 times IC50 concentration after 90 mins in presence of ATP
Sequence of Receptor-type tyrosine-protein kinase FLT3 (Homo sapiens) (P36888 whole entry): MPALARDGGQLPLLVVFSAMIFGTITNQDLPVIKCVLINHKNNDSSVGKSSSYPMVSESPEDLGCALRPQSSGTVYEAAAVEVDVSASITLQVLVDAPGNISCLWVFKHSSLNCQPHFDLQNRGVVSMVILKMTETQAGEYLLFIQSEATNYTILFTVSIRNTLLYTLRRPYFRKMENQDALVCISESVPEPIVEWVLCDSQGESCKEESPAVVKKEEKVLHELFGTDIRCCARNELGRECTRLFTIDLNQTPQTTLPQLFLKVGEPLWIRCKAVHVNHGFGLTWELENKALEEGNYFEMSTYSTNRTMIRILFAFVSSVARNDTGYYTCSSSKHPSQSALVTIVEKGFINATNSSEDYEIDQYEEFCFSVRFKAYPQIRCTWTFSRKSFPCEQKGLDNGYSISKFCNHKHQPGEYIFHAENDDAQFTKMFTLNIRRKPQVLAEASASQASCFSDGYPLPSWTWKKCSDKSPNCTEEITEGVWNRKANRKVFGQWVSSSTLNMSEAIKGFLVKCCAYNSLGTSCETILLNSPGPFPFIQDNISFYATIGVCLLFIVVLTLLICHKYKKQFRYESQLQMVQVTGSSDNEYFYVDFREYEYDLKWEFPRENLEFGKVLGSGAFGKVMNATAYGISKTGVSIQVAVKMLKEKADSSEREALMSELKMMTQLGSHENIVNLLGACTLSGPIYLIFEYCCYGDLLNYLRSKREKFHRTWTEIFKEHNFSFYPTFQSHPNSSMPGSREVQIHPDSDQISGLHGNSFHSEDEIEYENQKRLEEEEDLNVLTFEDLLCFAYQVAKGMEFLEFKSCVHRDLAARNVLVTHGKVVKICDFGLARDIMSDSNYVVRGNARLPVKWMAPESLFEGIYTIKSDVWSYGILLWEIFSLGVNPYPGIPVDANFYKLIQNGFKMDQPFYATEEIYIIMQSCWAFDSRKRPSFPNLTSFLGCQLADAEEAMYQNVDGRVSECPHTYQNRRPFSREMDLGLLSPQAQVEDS
How it was run: (§1)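 Single-concentration screen across a kinase panel spanning the main kinase families, the TAM family and the related MET family. Each sample was run in duplicate, and the read-out was percent inhibition of kinase activity.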

[4] = system: Proto-oncogene tyrosine-protein kinase receptor Ret (Homo sapiens), P07949 [Y791F]; assay: Inhibition of Ret Y791F mutant at 10 times IC50 concentration after 90 mins in presence of ATP; how it was run: as §1
Sequence of Proto-oncogene tyrosine-protein kinase receptor Ret (Homo sapiens), P07949 [Y791F] (P07949 whole entry Y791F): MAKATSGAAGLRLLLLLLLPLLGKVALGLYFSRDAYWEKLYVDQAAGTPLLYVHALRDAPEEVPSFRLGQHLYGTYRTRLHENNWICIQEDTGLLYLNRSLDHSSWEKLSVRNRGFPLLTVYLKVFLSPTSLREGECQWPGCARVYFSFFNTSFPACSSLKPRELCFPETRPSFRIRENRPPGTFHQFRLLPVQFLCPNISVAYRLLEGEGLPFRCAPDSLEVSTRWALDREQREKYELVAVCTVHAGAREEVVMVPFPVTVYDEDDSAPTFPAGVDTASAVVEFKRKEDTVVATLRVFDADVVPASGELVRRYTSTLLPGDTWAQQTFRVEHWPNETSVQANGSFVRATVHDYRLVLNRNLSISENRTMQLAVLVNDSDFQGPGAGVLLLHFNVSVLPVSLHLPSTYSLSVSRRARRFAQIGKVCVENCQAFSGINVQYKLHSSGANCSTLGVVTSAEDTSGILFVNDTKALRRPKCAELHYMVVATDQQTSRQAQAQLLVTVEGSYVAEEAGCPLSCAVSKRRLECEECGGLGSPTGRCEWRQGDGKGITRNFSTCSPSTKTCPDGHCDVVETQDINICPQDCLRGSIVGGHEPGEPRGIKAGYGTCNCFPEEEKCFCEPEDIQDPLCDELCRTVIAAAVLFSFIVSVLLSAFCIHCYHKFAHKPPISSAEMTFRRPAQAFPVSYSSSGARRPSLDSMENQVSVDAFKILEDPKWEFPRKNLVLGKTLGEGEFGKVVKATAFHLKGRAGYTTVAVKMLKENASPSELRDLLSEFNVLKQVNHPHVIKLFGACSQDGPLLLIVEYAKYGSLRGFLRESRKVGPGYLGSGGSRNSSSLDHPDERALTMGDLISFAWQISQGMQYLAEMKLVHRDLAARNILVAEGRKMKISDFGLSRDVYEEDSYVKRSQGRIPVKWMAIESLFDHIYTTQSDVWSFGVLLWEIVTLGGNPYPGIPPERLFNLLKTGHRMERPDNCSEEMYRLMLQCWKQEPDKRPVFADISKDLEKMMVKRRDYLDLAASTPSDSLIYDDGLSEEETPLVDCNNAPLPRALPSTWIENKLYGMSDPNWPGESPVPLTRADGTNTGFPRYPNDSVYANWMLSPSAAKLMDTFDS

[5] = target: Proto-oncogene tyrosine-protein kinase receptor Ret (Homo sapiens) (UniProt P07949); assay: Inhibition of Ret at 10 times IC50 concentration after 90 mins in presence of ATP; how it was run: as §1
Sequence of Proto-oncogene tyrosine-protein kinase receptor Ret (Homo sapiens) (P07949 whole entry): as the sequence (P07949 whole entry Y791F) above, with F791Y counted along it

[6] = target: MAP kinase-activated protein kinase 2 (Homo sapiens) (UniProt P49137); assay: Inhibition of MAPKAPK2 at 10 times IC50 concentration after 90 mins in presence of ATP; how it was run: as §1
Sequence of MAP kinase-activated protein kinase 2 (Homo sapiens) (P49137 whole entry, looked up): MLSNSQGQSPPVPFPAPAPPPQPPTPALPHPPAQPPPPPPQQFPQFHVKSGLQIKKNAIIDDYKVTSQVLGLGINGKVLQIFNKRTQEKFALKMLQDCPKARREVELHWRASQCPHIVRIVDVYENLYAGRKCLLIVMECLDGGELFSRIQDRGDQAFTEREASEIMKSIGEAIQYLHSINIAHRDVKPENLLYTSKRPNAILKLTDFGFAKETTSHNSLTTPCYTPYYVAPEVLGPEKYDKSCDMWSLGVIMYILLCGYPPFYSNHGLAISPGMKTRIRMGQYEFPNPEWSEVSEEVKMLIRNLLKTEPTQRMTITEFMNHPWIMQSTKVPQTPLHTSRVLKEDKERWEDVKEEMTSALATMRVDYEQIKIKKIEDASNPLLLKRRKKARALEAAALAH

[7] = target: T3, Tyrosine-protein kinase Mer (Homo sapiens, UniProt Q12866); assay: Inhibition of Mer expressed in Escherichia coli BL21 (DE3) cells using EFPIYDFLPAKKK-CONH2 as substrate after 180 mins by microfluid capillary electrophoresis assay
T3 sequence (Q12866 whole entry): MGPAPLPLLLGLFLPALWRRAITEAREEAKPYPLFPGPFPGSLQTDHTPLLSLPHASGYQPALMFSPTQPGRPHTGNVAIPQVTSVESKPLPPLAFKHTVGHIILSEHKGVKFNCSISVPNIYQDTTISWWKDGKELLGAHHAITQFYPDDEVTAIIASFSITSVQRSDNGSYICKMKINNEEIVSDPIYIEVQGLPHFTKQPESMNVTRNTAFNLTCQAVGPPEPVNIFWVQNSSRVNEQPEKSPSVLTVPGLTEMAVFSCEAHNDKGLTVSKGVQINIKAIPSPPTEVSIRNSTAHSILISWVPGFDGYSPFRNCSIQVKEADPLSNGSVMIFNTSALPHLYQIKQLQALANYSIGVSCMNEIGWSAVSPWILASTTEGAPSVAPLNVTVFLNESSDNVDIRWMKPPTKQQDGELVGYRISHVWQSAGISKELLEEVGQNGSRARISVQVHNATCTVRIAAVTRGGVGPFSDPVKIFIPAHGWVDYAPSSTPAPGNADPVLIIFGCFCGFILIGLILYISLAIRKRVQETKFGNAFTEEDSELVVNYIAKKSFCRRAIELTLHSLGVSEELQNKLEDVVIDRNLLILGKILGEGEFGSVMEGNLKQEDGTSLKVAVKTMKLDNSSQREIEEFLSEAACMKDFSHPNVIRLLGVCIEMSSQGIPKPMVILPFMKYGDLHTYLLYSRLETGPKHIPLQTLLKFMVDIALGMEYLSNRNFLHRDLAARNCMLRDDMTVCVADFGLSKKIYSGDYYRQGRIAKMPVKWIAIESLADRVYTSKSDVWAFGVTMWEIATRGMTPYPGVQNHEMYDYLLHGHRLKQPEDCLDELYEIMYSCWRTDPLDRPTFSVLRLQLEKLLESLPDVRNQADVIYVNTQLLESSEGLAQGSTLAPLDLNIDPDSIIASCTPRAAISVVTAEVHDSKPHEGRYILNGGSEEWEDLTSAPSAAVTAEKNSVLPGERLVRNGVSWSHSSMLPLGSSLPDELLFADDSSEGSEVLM

Mus musculus [8] = assay: Oral bioavailability in Swiss mouse at 3 mg/kg; format: ADME, organism-based; details: in vivo
Mus musculus [9] = assay: Volume of distribution at steady state in Swiss mouse at 3 mg/kg, iv; format: ADME, organism-based; design: dose 3 mg/kg, route intravenous; details: in vivo

| Structure (SMILES) | inhibition [3] | inhibition [4] | inhibition [5] | inhibition [6] | pIC50 [1] | pIC50 [2] | other results |
| --- | --- | --- | --- | --- | --- | --- | --- |
| CNc1ncc2c(C(C)C)nn(C[C@@H]3CCCN3)c2n1 |  |  |  |  | < 4.52 | < 4.52 |  |
| CC(C)n1cnc2c(Nc3cccc(Cl)c3)nc(NCCO)nc21 |  |  |  |  |  |  | pIC50 [7]: 4.96 |
| CNc1ncc2c(C(C)C)nn(CC3CCNCC3)c2n1 |  |  |  |  | < 4.52 | < 4.52 |  |

Further lines, with some results ahead:

| inhibition [3] | inhibition [4] | inhibition [5] | inhibition [6] | Structure (SMILES) | pIC50 [1] | pIC50 [2] | other results |
| --- | --- | --- | --- | --- | --- | --- | --- |
| 82% | 67% | 79% | 94% | N[C@H]1CC[C@H](Cn2nc(-c3ccc(N4CCNCC4)cc3)c3cnc(NCCCc4ccccc4)nc32)CC1 |  |  |  |
| 82% | 56% | 59% | 92% | CCCCNc1ncc2c(-c3ccc(F)cc3)nn(C[C@H]3CC[C@H](N)CC3)c2n1 [PYRAZOLOPYRIMIDINE] |  |  | F (Mus musculus [8]): 57%; Vdss (Mus musculus [9]): 5.83 L/kg |
